Results on 9 compounds are retold here after ChEMBL document CHEMBL4823323, “Monocyclic Nitro-heteroaryl Nitrones with Dual Mechanism of Activation: Synthesis and Antileishmanial Activity” (ACS Med Chem Lett, 2021).

The structures appear in SMILES notation. Activity calls are given as the source filed them. The calls are words filed in the database; no cut-off is given here.

Data set [1] is described as follows: Cytotoxicity against BALB/c mouse peritoneal macrophages assessed as reduction in cell viability incubated for 72 hrs by resazurin dye based fluorescence assay. On the set-up: species or system Peritoneal macrophage. The essentials:
(§1)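 CC50 values are means of three independent experiments, each in triplicate, ± standard error; selectivity index taken as macrophage CC50 divided by intracellular amastigote EC50.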

Data set [2] deals with Leishmania amazonensis. The data set can be described thus: Antileishmanial activity against Leishmania amazonensis MHOM/BR/77/LTB 0016 promastigotes assessed as inhibition of parasite growth incubated for 72 hrs by resazurin dye based assay. The class given is functional, organism-based. The settings on record: MHOM/BR/77/LTB 0016, 72 h. The essentials:
(§2)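 Values are averages of three independent experiments run in triplicate ± standard error.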

In data set [3] the test system is Leishmania infantum. Briefly: Antileishmanial activity against Leishmania infantum MHOM/MA/67/ITMAP-263 promastigotes assessed as inhibition of parasite growth incubated for 72 hrs by resazurin dye based assay. As to conditions: MHOM/MA/67/ITMAP-263, 72 h. The class given is functional, organism-based. In outline:
as §2

The nature of data set [4]: Electrochemical behavior of the compound in aprotic medium assessed as redox potential using glassy carbon electrode by cyclic voltammetry analysis. The class given is physicochemical.
The subject of data set [5] is Leishmania donovani. Briefly: Antileishmanial activity against Leishmania donovani LdBOB derived from MHOM/SD/62/1 S-CL2D promastigotes overexpressing NTR1 incubated for 72 hrs by resazurin dye based assay. The class given is functional, organism-based. In outline:
(§3)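 IC50 is the mean ± standard error of three independent experiments, each run in triplicate.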

Data set [6] has as its system Leishmania donovani. Briefly: Selectivity index, ratio of IC50 for antileishmanial activity against wild type Leishmania donovani promastigotes to IC50 for antileishmanial activity against Leishmania donovani LdBOB derived from MHOM/SD/62/1 S-CL2D promastigotes overexpressing NTR1. The class given is functional.
Data set [7] concerns Leishmania donovani. The data set can be described thus: Selectivity index, ratio of IC50 for antileishmanial activity against wild type Leishmania donovani promastigotes to IC50 for antileishmanial activity against Leishmania donovani LdBOB derived from MHOM/SD/62/1 S-CL2D promastigotes overexpressing NTR2. The class given is functional.
For data set [8], the system named is Leishmania amazonensis. Briefly: Induction of ROS production in Leishmania amazonensis promastigotes measured by H2DCFDA probe based fluorescence analysis. The class given is functional. As to conditions: time hrs <=4. In outline:
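L. amazonensis promastigotes exposed to compounds at concentrations based on the anti-promastigote EC50, with ROS followed kinetically over 4 h using H2DCFDA fluorescence; means ± SD, n=3.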

Another data set relates to Peritoneal macrophage. The data set can be described thus: Induction of ROS production in mouse peritoneal macrophages at EC50 concentration measured upto 4 hrs by H2DCFDA probe based fluorescence analysis. The class given is functional, cell-based. The settings on record: time hrs <=4. In outline:
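Murine peritoneal macrophages incubated 4 h with 0.5×, 1× and 2× EC50 of compounds (concentrations taken from the anti-promastigote assay); ROS quantified with H2DCFDA; means ± SD, n=3.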

For data set [9], the system named is Leishmania donovani. The data set can be described thus: Antileishmanial activity against wild type Leishmania donovani promastigotes incubated for 72 hrs by resazurin dye based assay. The class given is functional, organism-based. The essentials: as §3
Data set [10] deals with Leishmania donovani. Briefly: Antileishmanial activity against Leishmania donovani LdBOB derived from MHOM/SD/62/1 S-CL2D promastigotes overexpressing NTR2 incubated for 72 hrs by resazurin dye based assay. The class given is functional, organism-based. The essentials:
as §3

The nature of data set [11]: Selectivity index, ratio of CC50 for cytotoxicity against BALB/c mouse peritoneal macrophages assessed as reduction in cell viability incubated for 72 hrs by resazurin dye based fluorescence assay to IC50 for antileishmanial activity against intracellular Leishmania amazonensis MHOM/BR/77/LTB 0016 amastigotes infected in BALB/c mouse peritoneal macrophage. As to conditions: read-out: Selectivity Index. The class given is toxicity. The essentials:
as §1

In data set [12] the test system is Leishmania amazonensis. Briefly: Antileishmanial activity against intracellular Leishmania amazonensis MHOM/BR/77/LTB 0016 amastigotes infected in BALB/c mouse peritoneal macrophage assessed as reduced parasite growth incubated for 72 hrs by PANOTIC staining based assay. The class given is functional, organism-based. As to conditions: MHOM/BR/77/LTB 0016, Peritoneal macrophage. The essentials: as §2

Data set [13] in a line: Selectivity index, ratio of CC50 for cytotoxicity against BALB/c mouse peritoneal macrophages assessed as reduction in cell viability incubated for 72 hrs by resazurin dye based fluorescence assay to IC50 for antileishmanial activity against intracellular Leishmania infantum MHOM/MA/67/ITMAP-263 amastigotes infected in BALB/c mouse peritoneal macrophage. The class given is toxicity. As to conditions: read-out: Selectivity Index. The essentials: as §1

The test system of data set [14] is Leishmania infantum. Briefly: Antileishmanial activity against intracellular Leishmania infantum MHOM/MA/67/ITMAP-263 amastigotes infected in BALB/c mouse peritoneal macrophage assessed as reduced parasite growth incubated for 72 hrs by PANOTIC staining based assay. The class given is functional, organism-based. As to conditions: MHOM/MA/67/ITMAP-263, Peritoneal macrophage. The essentials:
as §2

For the compound `C/[N+]([O-])=C/c1cccs1`, the CC50 at 72 h in data set [1] is greater than 100 µM. Moreover, the IC50 in the data set on Leishmania amazonensis [2] and with Leishmania infantum [3] was greater than 100 µM each time.
Consider `CC(C)(C)/[N+]([O-])=C/c1ccc([N+](=O)[O-])s1`, for which the Activity in [4] was -0.64 V. For the same compound, the IC50 with Leishmania donovani [5] was 0.27 µM; in the data set with Leishmania amazonensis [2], 11.3 µM; in the data set with Leishmania infantum [3], 13.3 µM; in the data set on Leishmania donovani [9], 4.55 µM; with Leishmania donovani [10] it was 0.31 µM. Further, the Ratio IC50 in the data set with Leishmania donovani [6] amounted to 17; with Leishmania donovani [7], 18. The CC50 at 72 h in [1] was determined as 29.8 µM. For the same compound, the outcome with Leishmania amazonensis [8] and with Peritoneal macrophage was inactive.
For `CC(C)(C)/[N+]([O-])=C/c1ccc([N+](=O)[O-])o1`, the Activity in data set [4] is reported as -0.67 V. The values for the selectivity ratio at 72 h in data set [11] and in data set [13] were 39 and 5670, respectively. The half-maximal inhibitory concentration (IC50) in the data set with Leishmania amazonensis [12] amounted to 2.76 µM; in the data set on Leishmania donovani [5], 0.05 µM; with Leishmania amazonensis [2] it was 1.99 µM; in the data set on Leishmania infantum [14], 0.019 µM; in the data set on Leishmania infantum [3], 0.36 µM; in the data set with Leishmania donovani [9], 0.87 µM. In addition, the IC50 in the data set on Leishmania donovani [10] was 0.04 µM. Moreover, the Ratio IC50 came out at 17 in the data set with Leishmania donovani [6] and 21 in the data set with Leishmania donovani [7]. The CC50 at 72 h in [1] came out at 108 µM. For the same compound, the result in the data set with Leishmania amazonensis [8] and in the data set with Peritoneal macrophage was inactive.
In the case of `C/[N+]([O-])=C/c1ccc([N+](=O)[O-])s1`, the Activity in data set [4] is reported as -0.61 V. Further, the selectivity ratio at 72 h in data set [11] came to 6. Besides, the 50% inhibitory concentration (IC50) came out at 3.81 µM in the data set with Leishmania amazonensis [12]; 0.24 µM in the data set on Leishmania donovani [5]; 9.72 µM with Leishmania amazonensis [2]; 3.45 µM in the data set on Leishmania infantum [3]; 1.12 µM in the data set on Leishmania donovani [9]; 0.25 µM with Leishmania donovani [10]. Moreover, the figures for the Ratio IC50 with Leishmania donovani [6] and in the data set on Leishmania donovani [7] were 4.6 and 4.5, respectively. Moreover, the 50% cytotoxic concentration (CC50) at 72 h in [1] stood at 24.2 µM. Moreover, the result with Leishmania amazonensis [8] and in the data set with Peritoneal macrophage was inactive.
With `O=Cc1ccco1` [FURFURAL], the half-maximal inhibitory concentration (IC50) with Leishmania amazonensis [2] and with Leishmania infantum [3] was greater than 100 µM each time.
With `O=Cc1ccc([N+](=O)[O-])o1`, the Activity in data set [4] is given as -0.38 V. Besides, the selectivity ratio at 72 h in [11] was less than 0.5. Also, the IC50 is greater than 57.9 µM with Leishmania amazonensis [12], 25.2 µM in the data set on Leishmania amazonensis [2] and 25.7 µM in the data set with Leishmania infantum [3]. In addition, in data set [1], the 50% cytotoxic concentration (CC50) at 72 h worked out at 27.8 µM.
Regarding `CC1CS(=O)(=O)CCN1/N=C/c1ccc([N+](=O)[O-])o1` (stereo not drawn) [NIFURTIMOX], the half-maximal inhibitory concentration (IC50) in the data set with Leishmania donovani [5] was found to be 0.11 µM; in the data set with Leishmania donovani [9], 1.89 µM. For the same compound, the Ratio IC50 with Leishmania donovani [6] was determined as 17.
As to `O=[N+]([O-])c1ccc(/C=[N+](\[O-])Cc2ccccc2)s1`, the selectivity ratio at 72 h was found to be 3.4 in [11] and 2.6 in data set [13]. The IC50 turned out to be 5.42 µM in the data set with Leishmania amazonensis [12]; 0.3 µM in the data set with Leishmania donovani [5]; 1.5 µM with Leishmania amazonensis [2]; 7.18 µM in the data set on Leishmania infantum [14]; 1.51 µM in the data set on Leishmania infantum [3]; 0.41 µM in the data set on Leishmania donovani [9]. Further, in the data set on Leishmania donovani [10], the half-maximal inhibitory concentration (IC50) is 0.76 µM. For the same compound, the Ratio IC50 stood at 1.3 in the data set on Leishmania donovani [6] and 0.53 in the data set on Leishmania donovani [7]. Also, in [1], the CC50 at 72 h turned out to be 18.5 µM.
`C[C@]1(COc2ccc(N3CCC(Oc4ccc(OC(F)(F)F)cc4)CC3)cc2)Cn2cc([N+](=O)[O-])nc2O1` [DELAMANID]: the Ratio IC50 in the data set on Leishmania donovani [7] worked out at 12.5. Moreover, the IC50 in the data set with Leishmania donovani [9] was 0.0015 µM; in the data set with Leishmania donovani [10] it was 0.00012 µM.
